Measurements as given in ChEMBL document CHEMBL3046679, “Design, synthesis, and biological activities of arylmethylamine substituted chlorotriazine and methylthiotriazine compounds” (J Agric Food Chem, 2011).
The source made the active and inactive calls.

Key:
[1] = system: Puccinia triticina; assay: Fungicidal activity against Puccinia triticina assessed as inhibition of disease development in compound treated leaf pieces at 200 ppm relative to untreated control (wheat-curative); assay type: functional
Outline: (§1)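 Curative wheat leaf-piece test against Puccinia triticina. Leaf pieces inoculated with spores first, then treated with formulated compound at 200, 60 or 20 ppm. Disease scored 3–9 days after inoculation as percent inhibition versus untreated controls. Values are the mean across replicates.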

[2] = system: Puccinia triticina; assay: Fungicidal activity against Puccinia triticina assessed as inhibition of disease development in compound treated leaf pieces at 200 ppm relative to untreated control (wheat-preventative); assay type: functional
Outline: (§2)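 Preventative leaf-piece test on host tissue (tomato, vine, wheat or barley). Formulated compound applied at 200, 60 and 20 ppm before spore inoculation. Disease scored 3–9 days after inoculation, depending on the pathogen, as percent inhibition of disease development versus untreated controls. Values are the mean across replicates.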

[3] = system: Blumeria graminis f. sp. tritici; assay: Fungicidal activity against Blumeria graminis f. sp. tritici assessed as inhibition of disease development in compound treated leaf pieces at 200 ppm relative to untreated control (wheat-preventative); assay type: functional
[4] = system: Plasmopara viticola; assay: Fungicidal activity against Plasmopara viticola assessed as inhibition of disease development in compound treated leaf pieces at 200 ppm relative to untreated control (grapevine-preventative); assay type: functional; outline: as §2
[5] = system: Phytophthora infestans; assay: Fungicidal activity against Phytophthora infestans assessed as inhibition of disease development in compound treated leaf pieces at 200 ppm relative to untreated control (tomato-preventative); assay type: functional; outline: as §2
[6] = system: Uromyces viciae-fabae; assay: Fungicidal activity against Uromyces viciae-fabae assessed as inhibition of mycelia growth at 100 ppm; assay type: functional, organism-based
Outline: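 Leaf-piece assay on bean at 100 ppm, with compound applied before spore inoculation and two replicates. Each well scored 99 for complete inhibition, 55 for partial and 0 for none; value is the mean score across replicates.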

[7] = system: Phytophthora infestans; assay: Fungicidal activity against Phytophthora infestans assessed as inhibition of mycelia growth at 200 ppm; assay type: functional, organism-based
[8] = system: Fusarium graminearum; assay: Fungicidal activity against Fusarium graminearum assessed as inhibition of mycelia growth at 2 ppm; assay type: functional, organism-based
Outline: (§3)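 Mycelial growth test in 96-well plates: compound incorporated into artificial growth medium at 2 ppm, two replicates per rate. Each well scored 99 for complete, 55 for partial or 0 for no inhibition. Values are the mean across replicates; azoxystrobin and prochloraz used as positive controls.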

[9] = system: Alternaria solani; assay: Fungicidal activity against Alternaria solani assessed as inhibition of mycelia growth at 2 ppm; assay type: functional, organism-based; outline: as §3
[10] = system: Pythium dissimile; assay: Fungicidal activity against Pythium dissimile assessed as inhibition of mycelia growth at 2 ppm; assay type: functional, organism-based; outline: as §3
[11] = system: Echinochloa crus-galli; assay: Herbicidal activity against Echinochloa crus-galli (barnyard grass) at 1.5 kg/ha postemergence treatment measured after 10 days by glasshouse test; assay type: functional; details: post-emergence, 240 h
Outline: (§4)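 Glasshouse pre/postemergence test, each treatment in triplicate. Above-ground fresh weight measured 10 days after treatment. Result expressed as percent inhibition versus control, from 0 (no control) to 100 (complete control); glyphosate used as positive control.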

[12] = system: Brassica napus; assay: Herbicidal activity against Brassica napus (oilseed rape) at 1.5 kg/ha postemergence treatment measured after 10 days by glasshouse test; assay type: functional; details: post-emergence, 240 h; outline: as §4
[13] = system: Echinochloa crus-galli; assay: Herbicidal activity against Echinochloa crus-galli (barnyard grass) at 1.5 kg/ha preemergence treatment measured after 10 days by glasshouse test; assay type: functional; details: pre-emergence, 240 h; outline: as §4
[14] = system: Brassica napus; assay: Herbicidal activity against Brassica napus (oilseed rape) at 1.5 kg/ha preemergence treatment measured after 10 days by glasshouse test; assay type: functional; details: pre-emergence, 240 h; outline: as §4
[15] = system: Alternaria solani; assay: Fungicidal activity against Alternaria solani assessed as inhibition of disease development in compound treated leaf pieces at 20 ppm relative to untreated control (tomato-preventative); assay type: functional; outline: as §2
[16] = system: Pyrenophora teres; assay: Fungicidal activity against Pyrenophora teres assessed as inhibition of disease development in compound treated leaf pieces at 20 ppm relative to untreated control (barley-preventative); assay type: functional; outline: as §2
[17] = system: Parastagonospora nodorum; assay: Fungicidal activity against Phaeosphaeria nodorum assessed as inhibition of disease development in compound treated leaf pieces at 20 ppm relative to untreated control (wheat preventative); assay type: functional; outline: as §2
[18] = system: Puccinia triticina; assay: Fungicidal activity against Puccinia triticina assessed as inhibition of disease development in compound treated leaf pieces at 20 ppm relative to untreated control (wheat-curative); assay type: functional; outline: as §1
[19] = system: Puccinia triticina; assay: Fungicidal activity against Puccinia triticina assessed as inhibition of disease development in compound treated leaf pieces at 20 ppm relative to untreated control (wheat-preventative); assay type: functional; outline: as §2
[20] = system: Blumeria graminis f. sp. tritici; assay: Fungicidal activity against Blumeria graminis f. sp. tritici assessed as inhibition of disease development in compound treated leaf pieces at 20 ppm relative to untreated control (wheat-preventative); assay type: functional
[21] = system: Plasmopara viticola; assay: Fungicidal activity against Plasmopara viticola assessed as inhibition of disease development in compound treated leaf pieces at 20 ppm relative to untreated control (grapevine-preventative); assay type: functional; outline: as §2
[22] = system: Phytophthora infestans; assay: Fungicidal activity against Phytophthora infestans assessed as inhibition of disease development in compound treated leaf pieces at 20 ppm relative to untreated control (tomato-preventative); assay type: functional; outline: as §2
[23] = system: Alternaria solani; assay: Fungicidal activity against Alternaria solani assessed as inhibition of disease development in compound treated leaf pieces at 60 ppm relative to untreated control (tomato-preventative); assay type: functional; outline: as §2
[24] = system: Pyrenophora teres; assay: Fungicidal activity against Pyrenophora teres assessed as inhibition of disease development in compound treated leaf pieces at 60 ppm relative to untreated control (barley-preventative); assay type: functional; outline: as §2
[25] = system: Parastagonospora nodorum; assay: Fungicidal activity against Phaeosphaeria nodorum assessed as inhibition of disease development in compound treated leaf pieces at 60 ppm relative to untreated control (wheat preventative); assay type: functional; outline: as §2
[26] = system: Puccinia triticina; assay: Fungicidal activity against Puccinia triticina assessed as inhibition of disease development in compound treated leaf pieces at 60 ppm relative to untreated control (wheat-curative); assay type: functional; outline: as §1
[27] = system: Puccinia triticina; assay: Fungicidal activity against Puccinia triticina assessed as inhibition of disease development in compound treated leaf pieces at 60 ppm relative to untreated control (wheat-preventative); assay type: functional; outline: as §2
[28] = system: Blumeria graminis f. sp. tritici; assay: Fungicidal activity against Blumeria graminis f. sp. tritici assessed as inhibition of disease development in compound treated leaf pieces at 60 ppm relative to untreated control (wheat-preventative); assay type: functional
[29] = system: Plasmopara viticola; assay: Fungicidal activity against Plasmopara viticola assessed as inhibition of disease development in compound treated leaf pieces at 60 ppm relative to untreated control (grapevine-preventative); assay type: functional; outline: as §2
[30] = system: Phytophthora infestans; assay: Fungicidal activity against Phytophthora infestans assessed as inhibition of disease development in compound treated leaf pieces at 60 ppm relative to untreated control (tomato-preventative); assay type: functional; outline: as §2
[31] = system: Alternaria solani; assay: Fungicidal activity against Alternaria solani assessed as inhibition of disease development in compound treated leaf pieces at 200 ppm relative to untreated control (tomato-preventative); assay type: functional; outline: as §2
[32] = system: Pyrenophora teres; assay: Fungicidal activity against Pyrenophora teres assessed as inhibition of disease development in compound treated leaf pieces at 200 ppm relative to untreated control (barley-preventative); assay type: functional; outline: as §2
[33] = system: Triticum aestivum; assay: Phytotoxicity against Triticum aestivum (wheat) plant at 200 ppm; assay type: organism-based; details: in vivo
[34] = system: Heliothis virescens; assay: Insecticidal activity against Lepidoptera Heliothis virescens (tobacco budworm) assessed as mortality at 1000 ppm by leaf-disk assay; assay type: functional, organism-based
Outline: (§5)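 Leaf-disk assay at 1000 ppm, three replicates. Plates kept 5–9 days in controlled-environment cabinets. Mortality judged against untreated wells: 99 for significant mortality, 0 otherwise. Values are the mean of three; thiamethoxam and indoxacarb used as positive controls.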

[35] = system: Aphididae; assay: Insecticidal activity against Aphididae (aphids) assessed as mortality at 1000 ppm by leaf-disk assay; assay type: functional, organism-based; outline: as §5

CSc1nc(NCc2cc(-c3ccccc3)no2)nc(NC(C)C)n1
33.1%: inhibition at 1500 g/ha [14]
Toxic: Activity [33]
100%: inhibition at 200 ppm [1] | inhibition at 200 ppm [2] | inhibition at 1500 g/ha [12] | inhibition at 60 ppm [26]
14.3%: inhibition at 1500 g/ha [11]
inactive: inhibition [7] | inhibition [8] | inhibition [9] | inhibition [10] | mortality [34] | mortality [35]
37.6%: inhibition at 1500 g/ha [13]
active: inhibition [6]
0%: inhibition at 200 ppm [4] | inhibition at 200 ppm [5] | inhibition at 20 ppm [15] | inhibition at 20 ppm [16] | inhibition at 20 ppm [17] | inhibition at 20 ppm [19] | inhibition at 20 ppm [20] | inhibition at 20 ppm [21] | inhibition at 20 ppm [22] | inhibition at 60 ppm [23] | inhibition at 60 ppm [24] | inhibition at 60 ppm [29] | inhibition at 60 ppm [30] | inhibition at 200 ppm [31] | inhibition at 200 ppm [32]
70%: inhibition at 200 ppm [3] | inhibition at 20 ppm [18] | inhibition at 60 ppm [25] | inhibition at 60 ppm [27] | inhibition at 60 ppm [28]
